The record followed here is ChEMBL document CHEMBL4251758, “Small Molecule Inhibition of MicroRNA miR-21 Rescues Chemosensitivity of Renal-Cell Carcinoma to Topotecan” (J Med Chem, 2018).

Calls of active or inactive are those of the source. No cut-off for these calls is given here.

The target of series [1] is microRNA 21. Kind of series: Inhibition of miR-21 RNA in human HeLa cells harboring miR-21 binding sequence in 3'-UTR of firefly luciferase gene assessed as increase in luciferase expression incubated for 48 hrs by Bright-Glo luciferase reporter gene assay. It is filed as cell-based. Put shortly: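 HeLa-miR21-Luc stable line (miR-21 site in the firefly luciferase 3′-UTR), 1000 cells per well. Compound or DMSO (0.1% final) added after overnight attachment, in triplicate, for 48 h. Bright-Glo luminescence was normalized to XTT viability (450 nm) and expressed as fold change relative to DMSO. At least three independent experiments.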

Series [2] in a line: Inhibition of miR-122 RNA (unknown origin) transfected in human Huh7-psiCHECK-miR122 cells at 10 uM incubated for 48 hrs by Bright-Glo luciferase reporter gene assay.
Series [3] in a line: Inhibition of miR-125b RNA (unknown origin) transfected in human PC3 cells at 10 uM after 48 hrs by Bright-Glo luciferase reporter gene assay. It is filed as cell-based. On the technique in general: Reporter assays use an easily measured gene product as a stand-in for the process of interest.
A short description of series [4]: Inhibition of miR-221 RNA (unknown origin) transfected in human PC3 cells at 10 uM after 48 hrs by Bright-Glo luciferase reporter gene assay. Type of series: cell-based.
Series [5] concerns HeLa. Description: Effect on mature miR-21 expression levels in human HeLa cells at 10 uM after 48 hrs by qRT-PCR analysis. Type of series: functional, cell-based. The method in brief: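 HeLa cells, 150,000 per well, grown overnight and exposed to 10 μM compound or DMSO (1% final) for 48 h at 37 °C. RNA was isolated and 100 ng reverse-transcribed with miR-21 or RNU19 TaqMan RT primers. TaqMan qPCR run for 40 cycles. Triplicate Ct values converted to levels relative to DMSO by the 2−ΔΔCt method.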

In series [6] the test system is HeLa. Description: Effect on primary miR-21 expression levels in human HeLa cells at 10 uM after 48 hrs by qRT-PCR analysis. Type of series: functional, cell-based. Put shortly: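 HeLa cells were treated with 10 μM compound or DMSO (1% final) for 48 h, then RNA was isolated. 50 ng RNA was reverse-transcribed with iScript. TaqMan qPCR used pri-miR-21 and GAPDH primers. Triplicate Ct values were normalized to GAPDH and to DMSO controls by the 2−ΔΔCt method.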
(In general: Quantitative PCR measures a nucleic acid by following its amplification.)

The test system of another series is A549. Description: Decrease in mature miR-21 expression levels in human A549 cells at 10 uM after 48 hrs by qRT-PCR analysis. Type of series: functional, cell-based.
Series [7] relates to microRNA 21. Kind of series: Inhibition of promoter activity of miR-21 RNA (unknown origin) transfected in human HeLa cells at 10 uM after 48 hrs by Bright-Glo luciferase reporter gene assay. Type of series: cell-based. Put shortly:
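HeLa cells, 10,000 per well, treated after overnight attachment with 10 μM compound or DMSO (0.1% final) in triplicate for 48 h. Cells were then transfected for 3 h with 100 ng pGL4-miR21P (miR-21 promoter driving firefly luciferase) or empty pGL4.10. Medium was replaced with compound-containing medium for a further 24 h, followed by Bright-Glo luminescence read.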

A short description of series [8]: Stabilization of pre-miR-21 RNA (unknown origin) assessed as increase in melting temperature at 10 uM by UV-spectrophotometric analysis. Put shortly: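 Melting-curve analysis of precursor miR-21 RNA run with test compound, with DMSO as the reference condition and tobramycin (10 μM) as a positive control for RNA binding and stabilisation. Read-out is the shift in melting temperature of pre-miR-21 relative to the DMSO sample.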

The subject of another series is MIA PaCa-2. Kind of series: Cytotoxicity against human MIAPaCa2 cells after 72 hrs by XTT assay. It is filed as functional, cell-based. As to conditions: MIA PaCa-2, 72 h. Put shortly: (§1)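 Cells seeded at 500 per well, incubated overnight, then exposed to increasing compound concentrations (0.1% DMSO final, DMSO control) in triplicate for 72 h. Activated XTT added; absorbance read at 450 nm with 630 nm background at start and after 4 h at 37 °C, 5% CO2. Change normalized to DMSO as % viability; IC50 from variable-slope sigmoidal fit; three independent measurements.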
For orientation: Tetrazolium assays rely on reduction of a dye to a coloured formazan, in cell work by metabolically active cells.

The subject of a further series is MCF7. Kind of series: Cytotoxicity against human MCF7 cells after 72 hrs by XTT assay. Type of series: functional, cell-based. As to conditions: MCF7, 72 h. Put shortly:
as §1

The test system of the next series is HCT-116. Kind of series: Cytotoxicity against human HCT116 cells after 72 hrs by XTT assay. Type of series: functional, cell-based. To be noted: HCT-116, 72 h. Put shortly: as §1
Series [9] deals with microRNA 21. Description: Inhibition of miR-21 RNA in human A498 cells assessed as potentiation of topotecan-induced cytotoxicity by measuring reduction in topotecan IC50 at 10 uM after 72 hrs by XTT assay relative to topotecan alone. It is filed as cell-based. The method in brief: (§2)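 The chemotherapeutic agent (topotecan) was titrated while the miR-21 inhibitor was held at a fixed concentration, 0.1% DMSO final, in triplicate. Cells were seeded at 500 per well and treated after overnight attachment. After 72 h, XTT was read at 450 nm (630 nm background) at start and after 4 h. Signal normalized to DMSO; IC50 from variable-slope sigmoidal fit.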

The test system of series [10] is A498. Kind of series: Inhibition of colony formation of human A498 cells up to 10 uM after 2 weeks by crystal violet staining-based microscopic analysis. Type of series: functional, cell-based. Put shortly: (§3)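 A498 cells, 10,000 per well, seeded in 0.45% low-melt agarose in DMEM over a 0.7% agarose base layer, containing increasing compound concentrations or DMSO (0.1% final), in triplicate. For combinations, the inhibitor was held at 10 μM. After 2 weeks, colonies were stained with 0.1% crystal violet and imaged by z-stack microscopy. Colony counts were normalized to DMSO; IC50 from sigmoidal fit.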

Series [11] has as its system A498. Kind of series: Induction of apoptosis in human A498 cells assessed as increase in caspase-3/7 activity at 10 uM after 24 hrs by Caspase-Glo 3/7 assay relative to control. Type of series: functional. The method in brief:
(§4)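 A498 cells, 10,000 per well, treated after overnight attachment for 24 h with DMSO (0.1%), 400 nM topotecan, 10 μM inhibitor, or topotecan plus inhibitor at those levels. Caspase-3/7 activity read by Caspase-Glo 3/7 luminescence and normalized to DMSO. At least three independent experiments; unpaired t test.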

Series [12] deals with microRNA 21. Description: Inhibition of miR-21 RNA in human A498 cells assessed as potentiation of topotecan-induced apoptosis by measuring increase in caspase-3/7 activity at 10 uM after 24 hrs by Caspase-Glo 3/7 assay relative to control. Type of series: cell-based. The arrangement: scale not given: the % may be the effect or the level left. Put shortly: as §4
Series [13] concerns the target microRNA 21. Kind of series: Inhibition of miR-21 RNA in human A498 cells assessed as potentiation of topotecan-induced cytotoxicity by measuring topotecan IC50 at 10 uM after 72 hrs by XTT assay (reference value: 1 uM). Type of series: cell-based. Put shortly:
as §2

The next series concerns NIH3T3. Kind of series: Potentiation of topotecan-induced cytotoxicity in mouse NIH/3T3 cells at 1 to 10 uM after 72 hrs by XTT assay. It is filed as cell-based. As to conditions: nih3t3, 72 h. The method in brief:
as §2

Series [14] relates to microRNA 21. Description: Inhibition of miR-21 RNA in human A498 cells assessed as potentiation of topotecan-induced inhibition of colony formation by measuring reduction in topotecan IC50 at 10 uM after 2 weeks by crystal violet staining-based microscopic analysis relative to topotecan alone. It is filed as cell-based. Put shortly: as §3
The subject of series [15] is microRNA 21. Kind of series: Inhibition of miR-21 RNA in human A498 cells assessed as potentiation of topotecan-induced apoptosis by measuring increase in caspase-3/7 activity at 10 uM after 24 hrs by Caspase-Glo 3/7 assay relative to topotecan alone. It is filed as cell-based. The method in brief:
as §4

For `C#CCOc1ccc(-c2noc(-c3nnn(-c4cccc(/C(C)=N/O)c4)c3N)n2)cc1`, the EC50 – broadly, the concentration that produces a half-maximal response – on microRNA 21 [1] was 5.3 µM. The inhibition result with microRNA 21 [1] was “Dose-dependent effect”. Besides, the inhibition result (in [2]; in [3]; in series [4]; with microRNA 21 [7]; with A498 [10]) was “inactive” in each case. For the same compound, the outcome (in the series with HeLa [5]; in the series with HeLa [6]; in the series on A549; in series [8]) was inactive. In addition, the IC50 (in general, the concentration that gives 50% inhibition) in the series on MIA PaCa-2 was determined as 6.7 µM; in the series with MCF7, 4.5 µM; in the series on HCT-116 it was 5.9 µM; at microRNA 21 [13], 0.09 µM. In addition, the fold change (FC) with microRNA 21 [9] is 11; in the series on microRNA 21 [14] it was 27; in the series on microRNA 21 [15], 1.6. Moreover, the Activity in the series with A498 [11] was 20%; in the series with microRNA 21 [12], 512%; with NIH3T3 it was “Non-Toxic”.
